{"source": "ChEMBL document CHEMBL4428067", "about": "“Drug Discovery against Psoriasis: Identification of a New Potent FMS-like Tyrosine Kinase 3 (FLT3) Inhibitor, 1-(4-((1H-Pyrazolo[3,4-d]pyrimidin-4-yl)oxy)-3-fluorophenyl)-3-(5-(tert-butyl)isoxazol-3-yl)urea, That Showed Potent Activity in a Psoriatic Animal Model” (J Med Chem, 2016)", "key": {"Mus musculus [1]": {"species": "Mus musculus", "experiment": "Antipsoriatic activity in K14-VEGF transgenic mouse model of psoriasis assessed as lower left quadrant FLT3+/CD11c+/MHC-II+ mDC cells in psoriatic plaque lesion at 0.05% applied tropically over lesion for continuous 29 days by flow cytometric analysis (reference value: 1.09%)"}, "Mus musculus [2]": {"species": "Mus musculus", "experiment": "Antipsoriatic activity in K14-VEGF transgenic mouse model of psoriasis assessed as upper left quadrant FLT3+/CD11c+/B220+ pDC cells in psoriatic plaque lesion at 0.05% applied tropically over lesion for continuous 29 days by flow cytometric analysis (reference value: 36.1%)", "format": "functional"}, "Mus musculus [3]": {"species": "Mus musculus", "experiment": "Antipsoriatic activity in K14-VEGF transgenic mouse model of psoriasis assessed as upper left quadrant DC cells expressing FLT3 and CD11c in psoriatic plaque lesion at 0.05% applied tropically over lesion for continuous 29 days by flow cytometric analysis (reference value: 9.62%)", "format": "functional"}, "Mus musculus [4]": {"species": "Mus musculus", "experiment": "Antipsoriatic activity in K14-VEGF transgenic mouse model of psoriasis assessed as recurrence of psoriatic symptoms at 0.05% applied tropically over lesion for continuous 21 days measured after 15 days of last dosage by macroscopic analysis relative to vehicle control", "format": "functional, organism-based", "method_in_brief": "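Homozygous K14-VEGF mice, 3–4 months old, with moderate to serious psoriasis. Lesions smeared with cream with or without 0.05% compound for 3 weeks, then observed untreated for another 15 days. Head and neck photographed on days 0, 21 and 36 for macroscopic assessment.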"}, "Mus musculus [5]": {"species": "Mus musculus", "experiment": "Antipsoriatic activity in K14-VEGF transgenic mouse model of psoriasis assessed as lower left quadrant FLT3+/CD11c+/B220+ pDC cells in psoriatic plaque lesion at 0.05% applied tropically over lesion for continuous 29 days by flow cytometric analysis (reference value: 63.7%)"}, "Mus musculus [6]": {"species": "Mus musculus", "experiment": "Antipsoriatic activity in K14-VEGF transgenic mouse model of psoriasis assessed as lower left quadrant FLT3+/CD11c+/MHC-II+ mDC cells in psoriatic plaque lesion at 0.05% applied tropically over lesion for continuous 29 days by flow cytometric analysis (reference value: 35.2%)"}, "BMDC": {"tested_on": "BMDC", "experiment": "Decrease in IL23 level in Balb/c mouse BMDCs at 10 nM treated on day 9 post 9 days of FLT3L-stimulation measured after 12 hrs by ELISA", "format": "functional, cell-based", "method_in_brief": "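BALB/c bone marrow cells were plated at 1×10^6/ml in RPMI-1640 with 10% FCS, 10^-4 M 2-ME, pyruvate, antibiotics and FLT3L for 9 days. On day 9, compound in DMSO or 0.1% DMSO was added. After 12 h, supernatant IFN-γ and IL-23 were measured by ELISA. Three independent experiments.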"}, "[7]": {"biological_target": "T1, Receptor-type tyrosine-protein kinase FLT3 (Mus musculus) (UniProt Q00342)", "T1 sequence (whole entry)": "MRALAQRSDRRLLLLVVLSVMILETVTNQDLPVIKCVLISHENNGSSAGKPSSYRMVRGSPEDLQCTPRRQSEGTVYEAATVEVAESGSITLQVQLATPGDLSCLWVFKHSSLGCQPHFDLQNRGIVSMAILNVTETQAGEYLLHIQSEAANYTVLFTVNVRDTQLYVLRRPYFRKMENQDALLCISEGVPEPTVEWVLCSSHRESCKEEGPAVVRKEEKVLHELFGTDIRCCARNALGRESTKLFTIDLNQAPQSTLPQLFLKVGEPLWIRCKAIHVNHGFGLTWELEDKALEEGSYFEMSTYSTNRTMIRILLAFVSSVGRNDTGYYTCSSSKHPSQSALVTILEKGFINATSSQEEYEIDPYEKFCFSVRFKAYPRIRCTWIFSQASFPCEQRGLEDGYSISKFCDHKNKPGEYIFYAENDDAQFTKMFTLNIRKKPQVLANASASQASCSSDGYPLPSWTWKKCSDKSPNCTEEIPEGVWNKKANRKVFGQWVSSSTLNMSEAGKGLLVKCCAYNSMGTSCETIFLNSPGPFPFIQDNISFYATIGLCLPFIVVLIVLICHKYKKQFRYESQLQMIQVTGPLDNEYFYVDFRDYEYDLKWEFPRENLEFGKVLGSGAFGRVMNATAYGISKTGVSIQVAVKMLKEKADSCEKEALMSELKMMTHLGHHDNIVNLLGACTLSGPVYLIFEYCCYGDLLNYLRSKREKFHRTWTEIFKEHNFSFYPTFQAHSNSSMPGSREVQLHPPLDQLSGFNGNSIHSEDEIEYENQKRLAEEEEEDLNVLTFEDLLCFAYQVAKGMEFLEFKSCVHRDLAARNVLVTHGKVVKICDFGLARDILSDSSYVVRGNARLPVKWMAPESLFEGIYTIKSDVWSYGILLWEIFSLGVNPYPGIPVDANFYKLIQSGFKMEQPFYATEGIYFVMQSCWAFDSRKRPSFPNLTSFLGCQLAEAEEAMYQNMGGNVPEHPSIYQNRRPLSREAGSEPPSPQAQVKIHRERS", "experiment": "Inhibition of FLT3 in mouse BMDCs assessed as suppression of STAT5 phosphorylation at 10 and 100 nM treated on day 9 post 9 days of FLT3L-stimulation measured after 1 hr by Western blot analysis", "method_in_brief": "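Bone marrow cells were cultured 9 days with FLT3L in supplemented RPMI-1640, then exposed to compound or 0.1% DMSO for 1 h on day 9. Whole cells were lysed and immunoblotted with rabbit antibodies to STAT3, STAT5, pSTAT3 and pSTAT5. Three independent experiments.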"}, "[8]": {"biological_target": "T1, Receptor-type tyrosine-protein kinase FLT3 (Mus musculus)", "experiment": "(§1) Inhibition of FLT3 in Balb/c mouse BMDCs assessed as suppression of FLT3L-induced mDC formation measured as upper right quadrant cells level treated on day 9 post 9 days of FLT3L-stimulation measured after 24 hrs by CD11c PerCP and I-A/I-E (MHC class II) FITC staining based flow cytometric analysis (reference value: 21%)", "set-up": "scale not given: the % may be the effect or the level left", "method_in_brief": "(§2)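 BALB/c bone marrow cells were cultured at 1×10^6/ml with FLT3L in supplemented RPMI-1640 for 9 days. Compound in DMSO or 0.1% DMSO was added on day 9 for 24 h. Cells were stained for 30 min with CD11c PerCP plus B220 FITC (pDC: CD11c+ B220+) or MHC II FITC (mDC: CD11c+ MHC II+), then analysed by flow cytometry. Three independent experiments.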"}, "[9]": {"biological_target": "T1, Receptor-type tyrosine-protein kinase FLT3 (Mus musculus)", "experiment": "as §1, with “pDC” for “mDC”, “CD45R/B220” for “I-A/I-E (MHC class II)”, “14.9%)” for “21%)”", "set-up": "scale not given: the % may be the effect or the level left", "method_in_brief": "as §2"}}, "note": "The source made the active and inactive calls. No cut-off for these calls is given here.", "data": [{"smiles": "CC(C)(C)c1cc(NC(=O)Nc2ccc(Oc3ncnc4[nH]ncc34)c(F)c2)no1", "values": [{"measurement": "Activity", "setting": "Mus musculus [1]", "value": 1.54, "unit": "%"}, {"measurement": "Activity", "setting": "Mus musculus [2]", "value": 9.6, "unit": "%"}, {"measurement": "Activity", "setting": "Mus musculus [3]", "value": 3.22, "unit": "%"}, {"measurement": "Activity", "setting": "Mus musculus [4]", "value": "inactive"}, {"measurement": "Activity", "setting": "Mus musculus [5]", "value": 89.9, "unit": "%"}, {"measurement": "Activity", "setting": "Mus musculus [6]", "value": 8.58, "unit": "%"}, {"measurement": "inhibition", "setting": "BMDC", "value": "Active"}, {"measurement": "inhibition", "setting": "[7]", "value": "Active"}, {"measurement": "Activity", "setting": "[8]", "value": 16.7, "unit": "%"}, {"measurement": "Activity", "setting": "[9]", "value": 7.84, "unit": "%"}]}]}
